Assay results reported in ChEMBL document CHEMBL3877330, “Synthesis and Antitumor Activity Evaluation of a Novel Combi-nitrosourea Prodrug: BGCNU” (ACS Med Chem Lett, 2017).

Key:
[1] = Cytotoxicity against AGT-positive human SF763 cells assessed as reduction in cell viability measured after 24 hrs by CCK8 assay; assay type: functional, cell-based; settings: SF763, 24 h
[2] = Cytotoxicity against AGT-positive human SF767 cells assessed as reduction in cell viability measured after 24 hrs by CCK8 assay; assay type: functional, cell-based; settings: SF767, 24 h
[3] = Cytotoxicity against AGT-positive human SF767 cells assessed as reduction in cell viability pretreated with O6-BG for 2 hrs followed by addition of compound measured after 24 hrs by CCK8 assay; assay type: functional, cell-based
Procedure, shortened: (§1)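 Nitrosourea combined with 20 µM O6-BG. Survival curves were generated for the glioma cells across a range of drug concentrations, and IC50 was read from those curves.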

[4] = Cytotoxicity against AGT-deficient human SF126 cells assessed as reduction in cell viability measured after 24 hrs by CCK8 assay; assay type: functional, cell-based; settings: SF-126, 24 h
[5] = Cytotoxicity against AGT-deficient human SF126 cells assessed as reduction in cell viability pretreated with O6-BG for 2 hrs followed by addition of compound measured after 24 hrs by CCK8 assay; assay type: functional, cell-based; settings: SF-126; procedure, shortened: as §1
[6] = biological target: T1, Methylated-DNA--protein-cysteine methyltransferase (Homo sapiens) (UniProt P16455); experiment: Inhibition of AGT in human SF763 cells assessed as increase in dG-dC crosslinking incubated for 12 hrs by HPLC-ESI-MS/MS analysis; assay type: cell-based
T1 sequence (whole entry): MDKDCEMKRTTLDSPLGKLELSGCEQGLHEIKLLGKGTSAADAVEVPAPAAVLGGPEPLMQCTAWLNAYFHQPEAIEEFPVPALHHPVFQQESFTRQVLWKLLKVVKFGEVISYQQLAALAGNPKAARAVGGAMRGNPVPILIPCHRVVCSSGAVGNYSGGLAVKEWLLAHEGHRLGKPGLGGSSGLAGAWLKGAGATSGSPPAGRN
Procedure, shortened: (§2)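 Glioma cells exposed to drug at 0.1, 0.2, 0.4 and 0.6 mM. Genomic DNA then extracted and dG-dC interstrand cross-link levels quantified by HPLC-ESI-MS/MS. Triplicate determinations (n=3) per concentration.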

[7] = biological target: T1, Methylated-DNA--protein-cysteine methyltransferase (Homo sapiens); experiment: Inhibition of AGT in human SF767 cells assessed as increase in dG-dC crosslinking incubated for 12 hrs by HPLC-ESI-MS/MS analysis; assay type: cell-based; procedure, shortened: as §2
[8] = tested on: SF-126; experiment: Binding affinity to DNA in AGT-deficient human SF126 cells assessed as increase in dG-dC crosslinking incubated for 12 hrs by HPLC-ESI-MS/MS analysis; assay type: cell-based; procedure, shortened: as §2
[9] = species on record: Bos taurus; experiment: Binding affinity to calf thymus DNA assessed as increase in dG-dC crosslinking incubated for 12 hrs under dark condition by HPLC-ESI-MS/MS analysis
Procedure, shortened: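 Calf thymus DNA treated directly with drug at 0.1, 0.2, 0.4 and 0.6 mM. dG-dC cross-link levels measured by HPLC-ESI-MS/MS.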

[10] = Potency index, ratio of ACNU IC50 to test compound IC50 for AGT-positive human SF763 cells; assay type: functional
Procedure, shortened: (§3)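 Cell survival curves were run in human glioma cells, with SF763 high in AGT and SF126 lacking AGT. IC50 values came from the curves. The index is the IC50 of ACNU or BCNU alone divided by the test compound's IC50.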

[11] = Potency index, ratio of ACNU IC50 in combination with O6-BG to test compound IC50 for AGT-positive human SF763 cells; assay type: functional
Procedure, shortened: (§4)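 Survival curves were run in AGT-high human glioma SF763 cells. […] The index is the IC50 of the combination divided by the test compound's IC50.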

[12] = Potency index, ratio of BCNU IC50 to test compound IC50 for AGT-positive human SF763 cells; assay type: functional; procedure, shortened: as §3
[13] = Potency index, ratio of BCNU IC50 in combination with O6-BG to test compound IC50 for AGT-positive human SF763 cells; assay type: functional; procedure, shortened: as §4
[14] = tested on: SF-126; experiment: Potency index, ratio of ACNU IC50 to test compound IC50 for AGT-deficient human SF126 cells; assay type: functional; procedure, shortened: as §3
[15] = n-Octanol/water partition coefficient, log P of the compound at 2 mM by HPLC analysis; assay type: physicochemical
[16] = Cytotoxicity against AGT-positive human SF763 cells assessed as reduction in cell viability pretreated with O6-BG for 2 hrs followed by addition of compound measured after 24 hrs by CCK8 assay; assay type: functional, cell-based; procedure, shortened: as §1

Structure (SMILES) | IC50 [1] | IC50 [2] | IC50 [3] | IC50 [4] | IC50 [5] | inhibition [6] | inhibition [7] | Activity [8] | Activity [9] | Ratio IC50 [10] | Ratio IC50 [11] | Ratio IC50 [12] | Ratio IC50 [13] | Ratio IC50 [14] | logP at 2000 µM [15] | IC50 [16]
Cc1ncc(CNC(=O)N(CCCl)N=O)c(N)n1 [NIMUSTINE] | 1600 µM | 570 µM | 400 µM | 450 µM | 360 µM | Dose-dependent effect | Dose-dependent effect | Dose-dependent effect | Dose-dependent effect |  |  |  |  |  |  | 
Nc1nc(OCc2ccccc2)c2ncn(CCNC(=O)N(CCCl)N=O)c2n1 | 60 µM | 58 µM |  | 52 µM |  | Dose-dependent effect | Dose-dependent effect | Dose-dependent effect | Dose-dependent effect | 27 | 17 | 5.8 | 3.3 | 7 - 9 | 1.81 | 
O=NN(CCCl)C(=O)NCCCl [CARMUSTINE] | 350 µM | 130 µM | 120 µM | 85 µM | 55 µM | Dose-dependent effect | Dose-dependent effect | Dose-dependent effect | Dose-dependent effect |  |  |  |  |  |  | 200 µM
